In ChEMBL document CHEMBL1130205, “Potent noncovalent thrombin inhibitors that utilize the unique amino acid D-dicyclohexylalanine in the P3 position. Implications on oral bioavailability and antithrombotic efficacy” (J Med Chem, 1997):

Columns and labels:
[1] = The half life period by intravenous administration in dog; type: ADME, organism-based, Canis lupus familiaris; conditions: in vivo
Outline: (§1)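 Two fasted male beagle dogs (10-12 kg), crossover design. Oral 5 mg/kg as 1% methocel suspension, blood from jugular vein at 0-480 min; iv 1 mg/kg bolus in 20% PEG/saline, blood at 0-480 min. Plasma frozen at -20 °C and assayed by HPLC.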

[2] = (§2) log P values were determined by the standard partition method using octanol/pH 7.4 phosphate buffer; type: physicochemical
Outline: (§3)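 Octanol/pH 7.4 phosphate buffer standard partition method.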

[3] = as §2; type: physicochemical; outline: as §3; remark: listed apart in the source
[4] = test system: Canis familiaris; assay: AUC (Area under curve) was determined after peroral administration at a dose 5 mg/kg in dog; type: ADME, organism-based, Canis lupus familiaris, Plasma; design: dose 5 mg/kg, route oral; conditions: in vivo, po; outline: as §1
[5] = The fraction of free compound available in plasma of rat; type: ADME, cell-free; conditions: read-out: Funbound_plasma
[6] = The half life period in rat.; type: ADME, organism-based; conditions: in vivo
Outline: (§4)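 Cannulated rats (carotid artery; jugular vein for iv group) dosed 2 mg/kg iv (saline or 30% propylene glycol/saline) or 10 mg/kg po (0.1% methocel suspension). Blood sampled 1-360 min (iv) or 15-360 min (po), centrifuged, plasma extracted with acetonitrile and quantified by thrombin enzyme activity assay.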

[7] = The plasma clearance in dog.; type: ADME, organism-based, Canis lupus familiaris; conditions: read-out: CI; outline: as §1
[8] = test system: Canis familiaris; assay: AUC (Area under curve) was determined after intravenous administration at a dose 1 mg/kg in dog; type: ADME, organism-based, Canis lupus familiaris, Plasma; design: dose 1 mg/kg, route intravenous; conditions: in vivo; outline: as §1
[9] = test system: Rattus norvegicus; assay: AUC (Area under curve) was determined after peroral administration at a dose 10 mg/kg in rat.; type: ADME, organism-based, Plasma; design: dose 10 mg/kg, route oral; conditions: in vivo, po
[10] = The plasma clearance in rat.; type: ADME, organism-based; conditions: read-out: CI; outline: as §4
[11] = molecular target: Prothrombin (Homo sapiens, UniProt P00734); assay: Inhibitory activity against human thrombin
[12] = test system: Rattus norvegicus; assay: AUC (Area under curve) was determined after intravenous administration at a dose 2 mg/kg in rat.; type: ADME, organism-based, Plasma; design: dose 2 mg/kg, route intravenous; conditions: in vivo
[13] = Bioavailability in rat; type: ADME, organism-based; conditions: in vivo; outline: as §4
[14] = test system: Rattus norvegicus; assay: Concentration required to double the activated partial thromboplastin time (2X APTT) in FeCl3 induced thrombosis in rat carotid artery at 6 micro g/kg/min dose by intravenous administration.; type: functional
Outline: (§5)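 Rat carotid artery FeCl3-induced thrombosis: inhibitor infused iv at 6 µg/kg/min for 120 min before FeCl3 insult (vehicle saline or 30% propylene glycol/saline); occlusions counted; plasma drug level at end of experiment. 2X APTT = plasma concentration (µM) doubling activated partial thromboplastin time, determined in rat plasma.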

[15] = Bioavailability in dog; type: ADME, organism-based, Canis lupus familiaris; conditions: in vivo; outline: as §1
[16] = The half life period by peroral administration in dog; type: ADME, organism-based, Canis lupus familiaris; conditions: in vivo, po; outline: as §1
[17] = organism: Rattus norvegicus; assay: (§6) Number of occlusions was reported; type: functional; outline: as §5
[18] = The fraction of free compound available in plasma of human; type: ADME, cell-free; conditions: read-out: Funbound_plasma
[19] = molecular target: T1, Serine protease 1 (Homo sapiens, UniProt P07477); assay: Inhibitory activity against human serine protease (Trypsin)(2143*)
[20] = molecular target: Plasminogen (Homo sapiens, UniProt P00747); assay: Inhibitory activity against human serine protease (plasmin) (3.0*10e6)
[21] = molecular target: Coagulation factor X (Homo sapiens, UniProt P00742); assay: Inhibitory activity against human serine protease Coagulation factor X (1.7*10e6*)
[22] = molecular target: Tissue-type plasminogen activator (Homo sapiens, UniProt P00750); assay: Inhibitory activity against human serine protease (TPA) (2.5*10e6*)
[23] = molecular target: Plasma kallikrein (Homo sapiens, UniProt P03952); assay: Inhibitory activity against human serine protease (plasma Kallikrein) (89000*)
[24] = as §6; type: ADME; outline: as §5
[25] = Partition coefficient (logP); type: physicochemical; conditions: octanol/water; outline: as §3
[26] = molecular target: T1, Serine protease 1; assay: Inhibitory activity against human trypsin

T1 sequence (P07477 whole entry): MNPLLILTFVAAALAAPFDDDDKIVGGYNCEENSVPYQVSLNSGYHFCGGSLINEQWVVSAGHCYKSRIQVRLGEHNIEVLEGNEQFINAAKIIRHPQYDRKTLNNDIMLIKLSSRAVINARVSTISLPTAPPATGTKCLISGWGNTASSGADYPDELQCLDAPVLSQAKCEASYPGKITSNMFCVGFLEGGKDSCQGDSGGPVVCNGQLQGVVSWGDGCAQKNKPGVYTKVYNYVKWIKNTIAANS
Sequence of Plasminogen (P00747 97-580 limits assumed): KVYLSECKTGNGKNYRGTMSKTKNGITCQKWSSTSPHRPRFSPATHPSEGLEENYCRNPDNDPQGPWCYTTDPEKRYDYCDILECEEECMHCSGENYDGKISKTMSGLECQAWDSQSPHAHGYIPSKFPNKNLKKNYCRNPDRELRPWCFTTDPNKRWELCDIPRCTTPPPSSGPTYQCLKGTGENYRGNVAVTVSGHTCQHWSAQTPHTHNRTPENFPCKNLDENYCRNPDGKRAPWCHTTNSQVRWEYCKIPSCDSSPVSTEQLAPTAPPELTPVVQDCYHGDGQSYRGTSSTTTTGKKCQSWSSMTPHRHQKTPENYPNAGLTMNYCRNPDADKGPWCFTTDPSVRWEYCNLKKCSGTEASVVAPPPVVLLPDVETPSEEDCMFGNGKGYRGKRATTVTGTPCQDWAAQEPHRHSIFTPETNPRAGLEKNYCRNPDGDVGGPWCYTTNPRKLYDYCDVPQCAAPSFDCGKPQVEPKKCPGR
Sequence of Plasminogen (P00747 581-810 limits assumed): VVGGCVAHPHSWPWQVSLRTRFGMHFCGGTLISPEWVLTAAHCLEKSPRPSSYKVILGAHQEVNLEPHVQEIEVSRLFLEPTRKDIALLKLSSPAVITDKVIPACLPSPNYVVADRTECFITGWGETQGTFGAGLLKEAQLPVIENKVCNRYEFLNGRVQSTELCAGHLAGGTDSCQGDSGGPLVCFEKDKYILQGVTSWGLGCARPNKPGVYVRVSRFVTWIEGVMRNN
Sequence of Plasma kallikrein (P03952 20-390 limits assumed): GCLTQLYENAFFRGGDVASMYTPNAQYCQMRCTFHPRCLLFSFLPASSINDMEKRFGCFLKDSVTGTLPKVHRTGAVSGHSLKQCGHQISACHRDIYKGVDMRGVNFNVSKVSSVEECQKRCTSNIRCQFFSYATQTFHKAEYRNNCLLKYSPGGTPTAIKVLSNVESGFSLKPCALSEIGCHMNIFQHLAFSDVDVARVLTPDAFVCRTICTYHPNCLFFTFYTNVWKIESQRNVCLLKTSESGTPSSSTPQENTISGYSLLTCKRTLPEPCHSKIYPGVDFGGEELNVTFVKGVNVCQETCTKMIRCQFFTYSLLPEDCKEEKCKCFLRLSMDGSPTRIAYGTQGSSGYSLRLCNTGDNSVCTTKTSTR
Sequence of Plasma kallikrein (P03952 391-638 limits assumed): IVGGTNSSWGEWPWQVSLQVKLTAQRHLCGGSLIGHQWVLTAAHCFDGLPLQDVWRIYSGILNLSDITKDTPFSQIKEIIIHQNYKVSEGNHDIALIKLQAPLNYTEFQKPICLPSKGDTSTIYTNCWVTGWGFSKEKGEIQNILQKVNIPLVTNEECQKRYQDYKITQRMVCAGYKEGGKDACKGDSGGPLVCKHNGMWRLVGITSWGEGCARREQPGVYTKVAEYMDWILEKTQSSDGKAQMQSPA
Sequence of Tissue-type plasminogen activator (P00750 whole entry): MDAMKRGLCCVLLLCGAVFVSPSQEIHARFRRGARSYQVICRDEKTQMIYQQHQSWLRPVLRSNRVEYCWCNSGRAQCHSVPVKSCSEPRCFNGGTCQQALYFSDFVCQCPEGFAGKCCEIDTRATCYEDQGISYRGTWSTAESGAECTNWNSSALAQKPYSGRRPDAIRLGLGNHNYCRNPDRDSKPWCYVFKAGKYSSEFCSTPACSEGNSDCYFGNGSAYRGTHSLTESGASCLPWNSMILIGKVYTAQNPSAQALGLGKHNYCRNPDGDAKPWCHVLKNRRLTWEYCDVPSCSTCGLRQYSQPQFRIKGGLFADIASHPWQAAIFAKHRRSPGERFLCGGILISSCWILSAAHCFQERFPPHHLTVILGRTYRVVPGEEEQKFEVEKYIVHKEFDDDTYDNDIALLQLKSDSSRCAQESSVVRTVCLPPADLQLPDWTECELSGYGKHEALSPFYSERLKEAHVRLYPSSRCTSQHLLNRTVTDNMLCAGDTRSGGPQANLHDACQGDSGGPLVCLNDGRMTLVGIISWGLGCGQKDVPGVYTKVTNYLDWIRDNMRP
Sequence of Coagulation factor X (P00742 41-179 limits assumed): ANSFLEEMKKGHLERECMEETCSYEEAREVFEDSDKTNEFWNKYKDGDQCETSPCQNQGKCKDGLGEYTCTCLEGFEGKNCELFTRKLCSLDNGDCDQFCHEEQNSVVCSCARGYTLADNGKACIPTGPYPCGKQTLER
Sequence of Coagulation factor X (P00742 235-488 limits assumed): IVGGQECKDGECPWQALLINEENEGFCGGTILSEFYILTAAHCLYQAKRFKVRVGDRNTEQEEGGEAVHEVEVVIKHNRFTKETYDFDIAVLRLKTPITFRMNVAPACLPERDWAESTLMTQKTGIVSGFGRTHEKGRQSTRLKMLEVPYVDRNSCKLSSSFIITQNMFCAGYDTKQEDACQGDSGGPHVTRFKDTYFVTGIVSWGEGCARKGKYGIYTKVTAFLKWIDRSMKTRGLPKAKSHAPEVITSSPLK

SMILES	logD [3]	fraction unbound [5]	half-life [6] [min]	AUC [9] [µM·h]	clearance [10] [mL/min/kg]	Ki [11] [nM]	AUC [12] [µM·h]	bioavailability [13] [%]	No. of occlusions [17]	further results
CC(C)(C)OC(=O)N[C@@H](C(=O)N1CCC[C@H]1C(=O)NCC1CCC(N)CC1)C(C1CCCCC1)C1CCCCC1 (some centres not stated)	> 3.09	< 0.01	249	6.86	17.9	0.1	3.34	41	4	half-life [1]: 196 min; logD [2]: > 3.09; AUC [4]: 45.3 µM·h; clearance [7]: 6.06 mL/min/kg; AUC [8]: 90 µM·h; Concentration [14]: 2.7 µM; bioavailability [15]: 90%; half-life [16]: 428 min
NC1CCC(CNC(=O)[C@@H]2CCCN2C(=O)[C@@H](N)C(C2CCCCC2)C2CCCCC2)CC1 (some centres not stated)						440				
NC1CCC(CNC(=O)[C@@H]2CCCN2C(=O)[C@H](N)C(C2CCCCC2)C2CCCCC2)CC1 (some centres not stated)	0.794	0.06	12	0.36	6	0.056	3.3	2	1	fraction unbound [18]: 0.02; Ki [19]: 120 nM; Ki [20]: 165 µM; Ki [21]: 95 µM; Ki [22]: 137 µM; Ki [23]: 5 µM
CC1CNc2c(cccc2S(=O)(=O)N[C@@H](CCCNC(=N)N)C(=O)N2CCC(C)C[C@@H]2C(=O)O)C1 (single isomer, unassigned) [ARGATROBAN]										No. of occlusions [24]: 0
CC(C)(C)OC(=O)N[C@H](C(=O)N1CCC[C@H]1C(=O)NCC1CCC(N)CC1)C(C1CCCCC1)C1CCCCC1 (some centres not stated)						3000				
NC1CCC(CNC(=O)[C@@H]2CCCN2C(=O)[C@H](N)C(c2ccccc2)c2ccccc2)CC1 (some centres not stated)										logP [25]: -0.539; Ki [26]: 94 nM
